Results from ChEMBL document CHEMBL1795332, “Renin inhibitors for the treatment of hypertension: design and optimization of a novel series of pyridone-substituted piperidines” (Bioorg Med Chem Lett, 2011).

Tests used:
Renin [1] = molecular target: T1, Renin (Homo sapiens, UniProt P00797); assay: Inhibition of human recombinant renin using Q-FRET substrate after 3 hrs by fluorescence assay
T1 sequence (P00797 whole entry): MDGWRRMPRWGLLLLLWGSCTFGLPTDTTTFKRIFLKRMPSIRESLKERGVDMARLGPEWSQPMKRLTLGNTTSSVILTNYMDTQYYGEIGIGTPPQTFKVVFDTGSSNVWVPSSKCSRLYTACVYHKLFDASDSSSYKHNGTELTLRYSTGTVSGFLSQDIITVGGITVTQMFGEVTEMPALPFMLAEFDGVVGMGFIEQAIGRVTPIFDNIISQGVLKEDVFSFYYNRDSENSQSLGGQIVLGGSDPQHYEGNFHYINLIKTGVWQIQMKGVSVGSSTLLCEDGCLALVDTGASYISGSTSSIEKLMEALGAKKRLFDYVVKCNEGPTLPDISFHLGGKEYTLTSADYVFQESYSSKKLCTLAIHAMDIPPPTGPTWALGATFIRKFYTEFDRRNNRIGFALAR

Renin [2] = molecular target: T1, Renin; assay: Inhibition of renin in human plasma using Q-FRET substrate pretreated for 10 mins before substrate addition measured after 1 hr
[3] = molecular target: Voltage-gated inwardly rectifying potassium channel KCNH2 (Homo sapiens, UniProt Q12809); assay: Inhibition of human ERG
CYP3A4 [4] = molecular target: T2, CYP3A4 (Homo sapiens, UniProt P08684); assay: Reversible inhibition of CYP3A4 assessed as conversion of testosterone to 6-beta-hydroxytestosterone at 10 uM relative to control; assay type: ADME; settings: probe testosterone
CYP3A4 [5] = molecular target: T2, CYP3A4; assay: Time dependent inhibition of CYP3A4 assessed as conversion of testosterone to 6-beta-hydroxytestosterone at 10 uM relative to control; assay type: ADME; settings: probe testosterone
In short: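 Rate of CYP3A4 conversion of testosterone (250 μM) to 6-β-hydroxytestosterone measured before and after a 30 min incubation with compound at 10 μM (in DMSO). Difference expressed as % loss.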

[6] = Oral bioavailability in Sprague-Dawley rat at 20 mg/kg; assay type: ADME, organism-based; settings: in vivo
[7] = Oral bioavailability in Sprague-Dawley rat at 30 mg/kg; assay type: ADME, organism-based; settings: in vivo

Sequence of Voltage-gated inwardly rectifying potassium channel KCNH2 (Q12809 whole entry): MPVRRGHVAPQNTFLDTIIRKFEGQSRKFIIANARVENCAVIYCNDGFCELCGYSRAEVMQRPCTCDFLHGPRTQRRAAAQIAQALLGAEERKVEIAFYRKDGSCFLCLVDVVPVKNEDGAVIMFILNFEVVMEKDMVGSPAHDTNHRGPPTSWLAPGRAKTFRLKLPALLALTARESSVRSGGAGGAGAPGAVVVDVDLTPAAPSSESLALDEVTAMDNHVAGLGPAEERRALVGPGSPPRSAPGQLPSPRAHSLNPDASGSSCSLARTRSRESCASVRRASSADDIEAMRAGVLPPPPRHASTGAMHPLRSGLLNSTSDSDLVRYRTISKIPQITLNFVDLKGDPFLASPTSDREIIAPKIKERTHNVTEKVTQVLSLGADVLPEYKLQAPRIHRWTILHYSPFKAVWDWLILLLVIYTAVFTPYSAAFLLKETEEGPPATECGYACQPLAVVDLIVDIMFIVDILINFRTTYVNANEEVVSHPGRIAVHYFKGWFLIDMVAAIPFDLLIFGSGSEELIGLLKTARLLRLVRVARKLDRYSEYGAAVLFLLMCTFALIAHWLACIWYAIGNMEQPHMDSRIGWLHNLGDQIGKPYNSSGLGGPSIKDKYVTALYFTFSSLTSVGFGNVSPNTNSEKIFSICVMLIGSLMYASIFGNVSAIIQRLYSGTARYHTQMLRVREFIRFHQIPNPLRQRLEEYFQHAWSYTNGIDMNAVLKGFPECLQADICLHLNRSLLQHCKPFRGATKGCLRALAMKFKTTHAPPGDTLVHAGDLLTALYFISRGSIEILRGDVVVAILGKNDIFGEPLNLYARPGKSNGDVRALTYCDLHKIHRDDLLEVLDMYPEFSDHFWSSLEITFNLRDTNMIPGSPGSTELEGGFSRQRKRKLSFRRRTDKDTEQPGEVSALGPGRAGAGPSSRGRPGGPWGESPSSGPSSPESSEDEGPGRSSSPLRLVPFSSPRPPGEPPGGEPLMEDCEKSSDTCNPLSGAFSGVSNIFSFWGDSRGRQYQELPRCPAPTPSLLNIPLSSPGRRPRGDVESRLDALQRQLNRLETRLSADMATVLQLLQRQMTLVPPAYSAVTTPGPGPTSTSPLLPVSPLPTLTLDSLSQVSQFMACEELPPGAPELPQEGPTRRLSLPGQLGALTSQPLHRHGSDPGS
T2 sequence (P08684 whole entry): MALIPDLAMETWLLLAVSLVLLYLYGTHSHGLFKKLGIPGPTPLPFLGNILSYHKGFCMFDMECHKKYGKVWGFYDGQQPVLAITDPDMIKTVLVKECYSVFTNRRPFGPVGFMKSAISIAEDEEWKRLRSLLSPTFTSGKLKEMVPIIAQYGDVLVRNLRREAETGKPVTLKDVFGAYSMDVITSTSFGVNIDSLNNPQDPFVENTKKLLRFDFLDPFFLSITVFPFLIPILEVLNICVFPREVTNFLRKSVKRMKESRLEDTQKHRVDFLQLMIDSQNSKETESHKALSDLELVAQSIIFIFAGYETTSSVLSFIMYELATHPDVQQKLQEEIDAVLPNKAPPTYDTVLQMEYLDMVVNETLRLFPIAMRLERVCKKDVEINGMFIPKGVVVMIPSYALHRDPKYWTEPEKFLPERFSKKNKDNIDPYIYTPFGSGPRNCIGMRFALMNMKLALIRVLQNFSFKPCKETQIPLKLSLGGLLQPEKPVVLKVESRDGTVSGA

SMILES | IC50 (Renin [1]) [nM] | IC50 (Renin [2]) [nM] | Ki [3] [nM] | activity % at 10 µM (CYP3A4 [4]) [%] | inhibition at 10 µM (CYP3A4 [5]) [%] | bioavailability [6] [%] | bioavailability [7] [%]
Cn1ccc([C@H]2CCNC[C@@H]2C(=O)N(Cc2cc(CCCC#N)cc(Cl)c2Cl)C2CC2)cc1=O | 4.9 | 10 | 8400 | 55 | 20 | 7 | 
Cn1ccc([C@H]2CCNC[C@@H]2C(=O)N(Cc2cc(CCC#N)cc(Cl)c2Cl)C2CC2)cc1=O | 8.5 | 17 | 17000 | 52 | 15 | 8 | 
COCCNc1cc(Cl)c(Cl)c(CN(C(=O)[C@H]2CNCC[C@@H]2c2ccn(C)c(=O)c2)C2CC2)c1 | 7.1 | 26 | 18000 | 71 | 0 | 1 | 
COCCCc1cc(CN(C(=O)[C@H]2CNCC[C@@H]2c2cc(=O)n(C)c(C)c2C)C2CC2)cc(OCCOC)c1 | 25 | 80 | > 29000 | 41 | 0 | 0 | 
COCCCc1cc(CN(C(=O)[C@H]2CNCC[C@@H]2c2ccn(C)c(=O)c2)C2CC2)cc(-c2ccccc2)c1 | 18 | 81 |  | 23 | 0 | 8 | 
Cn1ccc([C@H]2CCNC[C@@H]2C(=O)N(Cc2cn(Cc3ccc(F)cc3)c3cccc(F)c23)C2CC2)cc1=O | 0.05 | 0.48 | 750 | 16 | 70 |  | 17
Cn1ccc([C@H]2CCNC[C@@H]2C(=O)N(Cc2cccc(Cl)c2Cl)C2CC2)cc1=O | 20 | 42 | 13000 | 61 | 37 | 23 | 
COCCCc1cc(CN(C(=O)[C@H]2CNCC[C@@H]2c2ccn(C)c(=O)c2)C2CC2)c2ncccc2c1 | 0.8 | 2.2 | 27000 | 85 | 16 |  | 2
COCCCc1cc(Cl)cc(CN(C(=O)[C@H]2CNCC[C@@H]2c2ccn(C)c(=O)c2)C2CC2)c1 | 3 | 6.5 | 7600 | 23 | 1 |  | 28
COCCc1cc(Cl)c(Cl)c(CN(C(=O)[C@H]2CNCC[C@@H]2c2ccn(C)c(=O)c2)C2CC2)c1 | 0.6 | 2.2 | 11000 | 68 | 23 | 18 | 
COCCCc1cc(CN(C(=O)[C@H]2CNCC[C@@H]2c2ccn(C)c(=O)c2)C2CC2)cc(OCCOC)c1 |  |  | > 29000 | 78 | 0 | 3 | 
COCCCc1cc(CN(C(=O)[C@H]2CNCC[C@@H]2c2cc(=O)n(C)c3cc(Cl)ccc23)C2CC2)cc(OCCOC)c1 | 2 | 8 |  |  | 4 | 20 | 
COC(=O)NCCc1cc(Cl)c(Cl)c(CN(C(=O)[C@H]2CNCC[C@@H]2c2ccn(C)c(=O)c2)C2CC2)c1 | 61 | 210 | 15000 | 45 | 56 | 1 | 
COCCCn1cc(CN(C(=O)[C@H]2CNCC[C@@H]2c2ccn(C)c(=O)c2)C2CC2)c2c(F)cccc21 | 0.32 | 0.87 | > 29000 | 41 | 0 |  | 8
COCCCc1cc(C)c(C)c(CN(C(=O)[C@H]2CNCC[C@@H]2c2ccn(C)c(=O)c2)C2CC2)c1 | 0.6 | 1 |  |  | 15 |  | 7
Cn1ccc([C@H]2CCNC[C@@H]2C(=O)N(Cc2cn(Cc3cccc(F)c3)c3cccc(F)c23)C2CC2)cc1=O | 0.06 | 0.63 | 1200 | 18 | 39 |  | 30
COCCCc1cc(CN(C(=O)[C@H]2CNCC[C@@H]2c2ccn(C)c(=O)c2)C2CC2)c2ccccc2n1 | 1.4 | 3 | > 29000 | 95 | 13 | 1 | 
COCCCc1cc(CN(C(=O)[C@H]2CNCC[C@@H]2c2cccnc2)C2CC2)cc(OCCOC)c1 | 45 | 140 | > 29000 | 75 | 9 | 61 | 
COCCCc1ccc(Cl)c(CN(C(=O)[C@H]2CNCC[C@@H]2c2ccn(C)c(=O)c2)C2CC2)c1 | 8 | 25 |  |  | 29 | 14 | 
COCCCc1cc(CN(C(=O)[C@H]2CNCC[C@@H]2c2ccn(C)c(=O)c2)C2CC2)c2ccccc2c1 | 0.4 | 1.4 | 17000 | 54 | 34 | 4 | 
COCCCc1cc(CN(C(=O)[C@H]2CNCC[C@@H]2c2cc(=O)n(C)c3ccccc23)C2CC2)cc(OCCOC)c1 | 13 | 39 | 28000 | 100 | 5 | 1 | 
COCCCn1cc(CN(C(=O)[C@H]2CNCC[C@@H]2c2ccn(C)c(=O)c2)C2CC2)c2c(Cl)cccc21 | 0.12 | 0.64 | 23000 | 48 | 19 |  | 22
CC(=O)NCCc1cc(Cl)c(Cl)c(CN(C(=O)[C@H]2CNCC[C@@H]2c2ccn(C)c(=O)c2)C2CC2)c1 | 4.5 | 9 | > 29000 | 97 | 0 | 0 | 
CCn1ccc([C@H]2CCNC[C@@H]2C(=O)N(Cc2cc(CCCOC)cc(OCCOC)c2)C2CC2)cc1=O | 200 | 460 | > 29000 | 70 | 5 | 1 | 
COCCCc1cc(CN(C(=O)[C@H]2CNCC[C@@H]2c2ccccc2)C2CC2)cc(OCCOC)c1 | 150 | 580 | 7200 | 33 | 0 |  | 
COCCCc1cc(Br)cc(CN(C(=O)[C@H]2CNCC[C@@H]2c2ccn(C)c(=O)c2)C2CC2)c1 | 1.7 | 3.5 |  | 15 | 45 | 15 | 
COCCCc1cc(CN(C(=O)[C@H]2CNCC[C@@H]2c2ccc(OCCOc3c(Cl)cc(C)cc3Cl)cc2)C2CC2)cc(OCCOC)c1 |  |  | 800 | 9 | 27 | 27 | 
